# High-throughput results as filed in PubChem BioAssay.
# Only some compounds are listed: those with a hit (about 4.1% of all), similar ones and a draw of the others.
# KCNQ1 pot = potentiators or activators of KCNQ1 channel, primary screen, cell-based, thallium flux, high-throughput. CHO-K1 KCNQ1, thallium flux FluxOR fluorescence; stronger effect = higher value. 310,000 tested, 0.35% active. B-score at 10 µM. Potassium voltage-gated channel subfamily KQT member 1 (Homo sapiens), P51787;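 active = fluorescence ratio B-score, a plate-corrected score, at least three library SD, with initial intensity B-score within 5 SD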
#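 System: CHO-K1 cells stably expressing KCNQ1 / Medium: assay buffer for compound exposure, DMSO matched across wells / Reagent: thallium- and potassium-containing depolarizing buffer / Compound: one concentration, matched DMSO / Incubation: 20 min compound pretreatment at room temperature / Measured by: kinetic FluxOR fluorescence, 10 s baseline plus 110 s post-stimulus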
# KCNQ1 block = inhibitors of human KCNQ1 channel, primary screen, cell-based, thallium flux, high-throughput; 310,000 tested, 1.3% active; B-score at 10 µM; CHO-K1 KCNQ1, FluxOR thallium flux fluorescence; stronger effect = higher value;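 active = compounds whose thallium flux B-score, printed positive for inhibition, exceeds three library SD while starting fluorescence stays within three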;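 also: channel opened by potassium depolarization with thallium stimulus after 20 min compound exposure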
# KCNK3 inh = human KCNK3 channel inhibitors, primary screen, CHO cells, FluxOR thallium flux, B-score; FluxOR fluorescence; stronger effect = lower value; B-score at 10 µM; 340,000 tested, 0.84% active; AID 602410, 2012;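 active = B-score under library mean minus 4 SD, starting fluorescence ratio at most library mean plus 5 SD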;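 also: more negative B-score means stronger inhibition of thallium flux through KCNK3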
# hERG protect = hERG rescue from dofetilide block, primary screen, cell-based, CHO-hERG, FluxOR thallium flux, dofetilide IC70 | 310,000 tested, 0.51% active | Voltage-gated inwardly rectifying potassium channel KCNH2 (Homo sapiens), Q12809 | dofetilide IC70 present | AID 1511, 2009 | activation (rescue from dofetilide block), less the hit threshold, % at 10 µM;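 active = activation above the mean of controls blocked by dofetilide plus 5 SD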;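 also: thallium influx through hERG after potassium depolarization seen as dye fluorescence rise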
# KCNK9 block = KCNK9 potassium channel inhibitors, primary screen, HEK293 cells, thallium flux | 310,000 tested, 1.2% active | B-score at 10 µM | FluxOR thallium flux fluorescence; stronger effect = lower value;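 active = ratio B-score over 3 SD below the library mean, with starting fluorescence within 5 SD of its mean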;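 also: negative B-score means less thallium flux so channel inhibition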
# Target sequence (Q9NPC2 whole entry, looked up): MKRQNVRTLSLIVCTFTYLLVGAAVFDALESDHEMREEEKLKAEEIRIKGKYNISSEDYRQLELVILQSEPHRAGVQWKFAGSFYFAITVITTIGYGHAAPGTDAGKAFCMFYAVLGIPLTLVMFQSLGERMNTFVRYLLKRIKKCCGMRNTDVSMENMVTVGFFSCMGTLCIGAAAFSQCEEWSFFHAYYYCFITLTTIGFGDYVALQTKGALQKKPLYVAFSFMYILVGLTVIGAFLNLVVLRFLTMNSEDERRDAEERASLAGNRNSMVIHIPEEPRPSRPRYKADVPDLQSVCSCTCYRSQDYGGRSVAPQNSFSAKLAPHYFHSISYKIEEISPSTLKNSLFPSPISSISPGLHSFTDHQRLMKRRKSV
# Cl transport mod = KCC2 cotransporter modulators, thallium flux, primary screen, cell-based, HEK293 KCC2, FluoZin-2 fluorescence, MLSMR; KCC2 cells, thallium flux FluoZin-2 fluorescence; B-score of Tl+ flux slope (higher = more flux/activation; lower = inhibition) at 10 µM; 190,000 tested, 2.2% active;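 active = thallium flux slope and its plate-corrected score both differing from the plate sample mean at a set confidence after two filtering rounds, in either direction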;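 also: slope of fluorescence scaled to starting intensity during 10 to 20 s after thallium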
# Starred values were filed as active, the others as inactive; i = inactive; x = no result given.
SMILES,KCNQ1 pot,KCNQ1 block,KCNK3 inh,hERG protect,KCNK9 block,Cl transport mod
COc1ccc(C(=O)NC(=S)NC(C)c2ccccc2)cc1 (centres undefined),i,i,i,-12,i,x
O=C(NCc1ccccc1)C(=O)Nc1nc(C23CC4CC(CC(C4)C2)C3)cs1,10*,i,i,18*,i,3.9*
C(=C\c1ccccc1)/CSc1nnc(-c2ccncc2)n1Cc1ccco1,i,i,i,-8,i,-5*
N#C/C(=N\Nc1ccc(Cl)cc1)C(=O)c1ccccc1,i,i,i,-8,i,-3.5*
NCC12CC3CC(C1)CC(c1ccc(Cl)cc1)(C3)C2,i,i,i,-37,-7.2*,2.7
CCCCCCCCCCCCN1[C@@H](CC(=O)OC)c2cc(C(F)(F)F)ccc2S1(=O)=O,i,i,i,-3,i,x
CCC(C)c1ccccc1NC(=O)c1cc2cccc([N+](=O)[O-])c2[nH]1 (centres undefined),i,8*,i,-11,i,0.46
CCCn1c(=O)c2ccccc2n2c(SCC(=O)N3CCc4ccccc4C3)nnc12,i,i,i,-6,i,-4.1*
O=NN(CCc1ccncc1)c1ccc(OCc2ccccc2)cc1,i,10*,-9.1*,-20,i,-2.6
O=C(NCc1ccccn1)c1cc(-c2ccc(Cl)cc2)oc1C(F)(F)F,i,i,i,-12,-7.4*,-1.6
CC(=O)N1c2ccc(N=Cc3cc(Br)cc(Br)c3O)cc2CC1C (centres undefined),8*,i,x,3,i,-0.11
COc1cccc(C(=O)OCCCN(C)C)c1,i,i,i,-3,i,0.002
O=C(c1cnn(C(=O)c2ccc(O)cc2)c1)c1ccccc1O,i,6*,x,-11,i,-1.2
O=C1NCCOC(=O)[C@H](Cc2ccc(F)cc2)CC/C=C/C[C@@H]1CC(=O)N(CCO)Cc1ccccc1,x,x,i,x,x,x
S=c1[nH]nc([C@@H]2C[C@H]2c2ccccc2)n1-c1ccccc1Cl,i,i,i,-3,i,0.19
CCN(C(=O)COC(=O)c1ccccc1SCC(=O)N1CCCC1)C1CCS(=O)(=O)C1 (centres undefined),i,i,i,-16,i,x
CC(NC(=O)C1CCCC1)c1ccc(Br)cc1 (centres undefined),i,i,i,5.5*,i,x
O=C(Cn1cnc2c(oc3ccccc32)c1=O)N1CCN(c2ccccc2)CC1,i,i,i,9.4*,i,x
O=c1c(-c2ccccc2)c[nH]n1-c1cccc([N+](=O)[O-])c1,i,7*,i,-12,i,-0.41
O=C(CN(c1cccc(Br)c1)S(=O)(=O)c1ccccc1)N/N=C/c1cc([N+](=O)[O-])ccc1O,i,16*,i,-20,i,x
CCN1CCN(CCNC(=O)c2ccc(/C=C3/Sc4ccccc4N(Cc4ccccc4C)C3=O)cc2)CC1,i,14*,i,-34,i,0.35
CN(C(=O)c1ccc(Cl)cc1)C1=CCCCC1CCC#N (centres undefined),i,i,i,-11,i,-0.093
O=S(=O)(c1ccc(SCc2cccc(Cl)c2)nc1)N1CCCC1,x,x,-9.5*,x,x,x
c1ccc(-c2csc(-c3ccncc3)n2)cc1,i,i,i,-10,i,x
O=C(Nc1nnc(C2CC2)s1)C1CCCO1 (centres undefined),i,i,i,-14,i,-1
SMILES,KCNQ1 pot,KCNQ1 block,KCNK3 inh,hERG protect,KCNK9 block,Cl transport mod
CC(C)(C)n1nnnc1C(c1cccnc1)N1CCN(C2CCCCC2)CC1 (centres undefined),i,i,i,-2,i,1.4
O=C(/C(=C/O)N=Nc1ccccc1)c1ccncc1,i,i,i,-8,-7.6*,x
Cc1ccc(C)c(COC(=O)c2cccc(S(=O)(=O)N3CCCC3)c2)c1,x,x,i,x,x,x
Cc1cc(/C=C(\C#N)c2nc3ccccc3[nH]2)c(C)n1C,i,i,i,-6,i,-0.19
CCOC(=O)c1c(-c2ccccc2)csc1NC(=O)c1nn(CC)cc1Br,i,i,i,-10,i,0.054
CCCCCNCC(=O)Nc1cc(C(F)(F)F)ccc1OCCOC,i,i,i,-11,-8.5*,0.53
CC(=O)c1ccc(OCCCCOc2ccc(C(C)=O)cc2)cc1,i,i,i,-4,i,x
O=C(Cn1cnc2c(nnn2Cc2ccc(Cl)cc2)c1=O)N1CCN(c2ccccc2)CC1,x,x,i,x,x,-3.9*
O=C(COc1ccc(Cl)cc1Cl)N(Cc1ccco1)C1CCS(=O)(=O)C1 (centres undefined),i,i,i,-2,-7*,x
Cc1cc(Cl)ccc1OCC(=O)NNC(=O)C1CCCO1 (centres undefined),26*,i,i,-5,i,0.65
O=C1c2ccccc2C(=O)N1Cc1nc(-c2ccncc2)no1,i,i,i,-7,i,-0.33
Cc1ccccc1C(N)=O,x,x,i,x,x,x
Cc1[nH]n(-c2ccccc2)c(=O)c1/C=N/c1ccccn1,i,i,i,-8,i,18*
N#C/C(=C\c1ccc(Sc2ccc(Cl)cc2)o1)c1nc2ccccc2[nH]1,x,x,i,x,x,-0.17
CCCCCc1ccc(C(=O)CCCC)c(=S)[nH]1,17*,i,i,35*,i,119*
COc1ccc(CN2CCN(C(=O)Cn3nc(C(=O)O)c4ccccc4c3=O)CC2)cc1F,i,i,i,-10,i,x
CNC(=S)N/N=C(\C)c1ccc(Cl)s1,i,i,i,-3,i,13*
CCCCCn1c(=S)[nH]c2cc(C(=O)N3CCCC3)ccc2c1=O,i,i,i,-17,i,2.3
Fc1ccccc1COc1ccc(Br)cc1CNCc1cccnc1,i,i,i,-10,i,-1.3
